# Jurkat tox 60K – cytotoxicity toward Jurkat cells; Jurkat E6.1 viability, ATP luminescence, 48 h; inhibition, % at 4 µM; hit rate 1.2% among 56,000; AID 463;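 active = inhibition above the mean inhibition of all tested compounds plus 3 SD, cut at about 28% in these data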
# SF1 activator – SF-1 (human) activation | activation, % at 10 µM | Q13285 | hit rate 1.9% among 65,000 | CHO-K1 Gal4-SF-1 LBD luciferase reporter; % increase over DMSO SF-1-specific signal;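 active = activation above the mean activation of all tested compounds plus 3 SD, cut at about 50% in these data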
#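 Assay system – CHO-K1 cells with Gal4–hSF-1 LBD chimera plus Gal4-driven luciferase · Quantity – 4,000 cells per well · Times – compound added 1 h post-seeding, 20 h exposure at 37 °C, 5% CO2 · Measured by – luciferase light emission · Benchmarks – DMSO and mock-transfected background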
# MT1-MMP txn act – MT1-MMP promoter transcription activation | hit rate 0.16% among 86,000 | HT1080 MT1-MMP promoter luciferase reporter, luminescence, overnight; hits give high values | activation factor at 10 µM;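 active = activation factor of at least 2 for MT1-MMP transcription at 10 µM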
# RORa activator – activators of human nuclear receptor RORA; P35398; CHO-K1 Gal4-RORA LBD luciferase reporter, luminescence; percent increase over mock-subtracted basal signal; activation, % at 10 µM; hit rate 1.5% among 65,000; AID 560;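 active = activation above the mean of all tested compounds plus 3 SD, cut at about 49% in these data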;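 note: 0% = DMSO-treated RORA cells and 100% = added signal equal to DMSO minus mock-transfected cells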
# Target sequence (P35398 whole entry, looked up, the tested form may be a part): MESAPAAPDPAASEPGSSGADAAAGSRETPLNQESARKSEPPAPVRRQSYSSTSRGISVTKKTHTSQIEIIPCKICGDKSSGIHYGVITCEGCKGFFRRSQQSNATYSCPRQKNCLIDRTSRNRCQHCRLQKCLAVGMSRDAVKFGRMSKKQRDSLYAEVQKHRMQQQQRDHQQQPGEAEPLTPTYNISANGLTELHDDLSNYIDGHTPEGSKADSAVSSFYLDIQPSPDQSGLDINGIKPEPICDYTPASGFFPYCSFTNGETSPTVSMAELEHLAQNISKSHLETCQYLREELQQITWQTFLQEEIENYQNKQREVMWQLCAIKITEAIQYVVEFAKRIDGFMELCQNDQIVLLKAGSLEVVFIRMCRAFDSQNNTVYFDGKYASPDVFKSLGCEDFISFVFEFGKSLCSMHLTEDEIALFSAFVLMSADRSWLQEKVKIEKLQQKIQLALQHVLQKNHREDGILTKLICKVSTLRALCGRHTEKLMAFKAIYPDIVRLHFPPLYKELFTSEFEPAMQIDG
# HEK293 NFkB inh – lowers PMA/ionomycin-induced NF-kB signal in HEK293 cells. HEK-293 NF-kB luciferase reporter, luminescence. AID 465. hit rate 0.21% among 62,000. inhibition, % at 3 µM;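 active = inhibition above the mean of all tested compounds plus 3 SD, cut at about 40% in these data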;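 note: 0% = stimulated DMSO wells and 100% = 10 µM reference inhibitor 5653914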
#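 System: NF-kB luciferase reporter HEK-293 cells | Replication: Single test | Control set: DMSO vs reference inhibitor | Evaluation: % inhibition | Schedule: 1 h pretreatment, 16 h stimulation, 37 °C | Probe or stimulus: PMA with ionomycin | Compound dosing: One dose, 3 µM | Detection: Luciferase luminescence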
# * marks the source's active call; other numbers are inactive results; · = no result given. A selection: hits, their analogues and other compounds. The true share with any hit is near 2.9%.
SMILES,Jurkat tox 60K,SF1 activator,MT1-MMP txn act,RORa activator,HEK293 NFkB inh
COc1ccc(-c2nnnn2-c2ccccc2OC)cc1,48*,12,1.2,6,5
CCN1CCN(c2ncc3c(n2)CC(c2cc(OC)c(OC)c(OC)c2)CC3=O)CC1 (stereo not drawn),80*,22,0.8,46,29
O=C(Nc1cccc(Cl)c1)c1ccc2c(=O)n3c(nc2c1)CCCCC3,18,59*,0.7,24,-10
CCC(C)(C)NC(=O)C(c1cccn1C)N(Cc1ccc(OC)cc1)C(=O)Cn1nnc2ccccc21 (stereo not drawn),·,·,1.2,·,·
CC(C)(C)NC(=O)NC(=O)COc1ccccc1C#N,0,60*,1,47,-40
COc1ccc2nc(NC(=O)c3ccc4ncsc4c3)sc2c1,2,61*,1.6,54*,-21
COc1ccc(C(=O)c2ccc(N(C)C)cc2)c(OC)c1,81*,17,·,26,32
O=C(CCc1ccccc1)Nc1c(F)cccc1F,·,·,2.3*,·,·
Fc1ccc(OCc2nnc(SCCN3CCOCC3)o2)cc1,·,·,1.3,·,·
O=C(c1ccc(CNc2c(N3CCCC3)c(=O)c2=O)cc1)N1CCc2ccccc2C1,-4,-2,1.1,4,8
CCN(Cc1ccccc1)C(=O)CCCOc1ccccc1,-2,32,1.5,58*,4
COc1cccc(CC(NC(C)=O)C(=O)NC2CCN(c3nc(C)cc(C)c3C#N)CC2)c1OC (stereo not drawn),-7,4,1.2,27,8
O=C1c2ccccc2S(=O)(=O)N1Cc1nc2ccccc2s1,8,-43,·,-54,24
COc1ccc(S(=O)(=O)n2nc(-c3cc(OC)c(OC)c(OC)c3)cc2N)cc1OC,5,-10,1.1,-20,17
COc1cccc(-c2nn(-c3ccccc3)cc2CO)c1,0,46,1.7,62*,-4
COc1cc(C(=O)N2CCN(c3ncnc4sc(C)c(C)c34)CC2)cc(OC)c1OC,76*,-33,1.1,-22,26
O=C(Nc1nc2ccccc2n1CCN1CCCC1)c1ccc(Cl)cc1,-1,55*,1.5,99*,-14
CCOc1ccccc1NC1c2ccccc2C(=O)N1c1ccc(C)cn1 (stereo not drawn),-1,13,1.1,63*,6
Cc1cccc(NC(=O)CNc2cc(C)ccc2C)c1,·,6,1.3,6,9
COCCn1c(C(=O)N(C)C)cc2c1C[C@H]1CN(C(=O)c3ccccc3)[C@@](Cc3ccc(OC)cc3)(C(=O)OC)[C@@H]21,·,·,1.2,·,·
Cc1ccc(NC(=O)N2CCCC2C(=O)NCCc2ccccc2)cc1 (stereo not drawn),-4,-8,1.1,-26,6
O=C(Nc1nc2ccccc2n1CCN1CCCCC1)c1ccc(Cl)cc1,·,·,1.1,·,·
COc1ccc(NS(=O)(=O)c2ccc3c(c2)oc(=O)n3C)c(OC)c1,-1,6,1.1,-1,9
CCOC(=O)CCS(=O)(=O)c1nc(-c2ccccc2)cc(C(F)(F)F)n1,68*,-26,·,-37,10
Cc1ccc(NC(=O)Cc2nc(CSc3nnc(-c4ccc5c(c4)OCO5)o3)cs2)cc1,5,41,1.5,-2,-8
SMILES,Jurkat tox 60K,SF1 activator,MT1-MMP txn act,RORa activator,HEK293 NFkB inh
CC1CC(C)CN(S(=O)(=O)c2ccc(C(=O)Nc3nnc(-c4cccs4)o3)cc2)C1 (stereo not drawn),44*,-43,1.2,-41,22
C=CCOc1ccc(C2c3c(oc4ccccc4c3=O)C(=O)N2c2ccccn2)cc1OCC (stereo not drawn),-4,-10,1.1,11,2
Cc1ccc(C(CC(=O)N2CCOCC2)c2ccco2)cc1 (stereo not drawn),4,-8,1,24,1
CCOc1ccc(C(=O)Nc2cccc(C)n2)cc1,16,-31,0.4,-27,-22
CCOC(=O)c1ccc(NCc2ccncc2)cc1,·,·,1.2,·,·
COc1cc(C2Nc3ccc4ncccc4c3C3=C2C(=O)CCC3)cc(OC)c1O (stereo not drawn),71*,-11,0.8,-11,14
Cc1cc(C(=O)CSc2nnnn2C)c(C)n1-c1cccc(F)c1,5,53*,1.4,16,-34
CCOC(=O)N1CCN(c2cc(C)c(C(C)=O)cc2F)CC1,2,-14,1,15,0
Nc1ccc2oc(CCc3ccccc3)nc2c1,6,79*,1.4,144*,-42
O=C(Nc1ccc2c(c1)OCO2)c1ccc(CN2CCOCC2)cc1,3,52*,1.5,49*,-17
O=[n+]1c2c(n([O-])c3c1CCCC3)CCCCC2,-7,14,1.1,8,23
O=C(Nc1nnc(COc2ccc(F)cc2)s1)c1cccs1,4,15,0.9,13,12
Cn1c(=O)c2c(nc(SCC(=O)Nc3ccc(N4CCOCC4)c(Cl)c3)n2C)n(C)c1=O,-1,7,1.1,-6,21
Oc1c(CN2CCc3ccccc3C2)cc(Cl)c2cccnc12,16,-29,·,-12,10
O=C(Nc1nnc(CCc2ccccc2)s1)c1cccs1,1,54*,1.4,39,4
O=C(Nc1ccc(F)c(Cl)c1)c1ccc2c(=O)n3c(nc2c1)CCCCC3,20,74*,1.5,30,-10
CC(C)N1C(=O)C2C(c3ccccc3O)NC(C)(C(=O)O)C2C1=O (stereo not drawn),-1,-17,·,-20,20
CCc1nnc2c3cnn(-c4ccccc4)c3ncn12,2,1,1.6,83*,6
CCOC(=O)C1(N(CC)CC)Sc2cc(C)ccc2NC1=O (stereo not drawn),36*,23,1.2,27,6
O=c1c2cc(F)ccc2[nH]c(=S)n1CCCN1CCOCC1,·,·,1.2,·,·
COc1ccc(-c2cc(C(F)(F)F)nc(S(C)(=O)=O)n2)cc1,·,·,1,·,·
COc1cccc2c1N1C(=O)c3c(C(=O)O)cccc3C1CC2(C)C (stereo not drawn),4,-15,1,-7,15
Cc1cc(C)cc(-n2nnc(C(=O)NCc3ccco3)c2N)c1,-10,12,1.2,10,8
Clc1ccc(-n2ncc3c(N4CCCCCC4)ncnc32)cc1,4,-76,·,-68,48*
CCC1=C(OC(=O)N(CC)CC)N2C(=O)OC(=NCCOC)[C@]2(Cc2ccccc2)[C@H]2C1=CC[C@H]1C(=O)N(C)C(=O)[C@H]12,·,·,1.1,·,·
SMILES,Jurkat tox 60K,SF1 activator,MT1-MMP txn act,RORa activator,HEK293 NFkB inh
O=C(CCN1CCOCC1)c1ccc2c(c1)OCCO2,·,·,1.2,·,·
CC(C)(C)c1csc(NC(=O)c2ccc3nccnc3c2)n1,·,·,2*,·,·
CCCc1noc(-c2ccc(-c3ccccc3)cc2)n1,1,55*,1,57*,-43
COc1ccc(NC(=O)Nc2ccc(N(C)C)cc2)cc1,-1,29,1.2,58*,-14
Clc1ccc(Cl)c2sc(N3CCOCC3)nc12,4,40,1.3,7,-15
Cc1cc(C)cc(N(CC(=O)NCC2CCCO2)C(=O)CCC(=O)Nc2cc(C)on2)c1 (stereo not drawn),-4,-15,1.1,-12,1
CC1CCC(NC(=O)Cn2c(=O)[nH]c3ccsc3c2=O)CC1 (stereo not drawn),·,47,1.7,51*,3
COc1cccc(C2=CC(c3cccc(OC)c3OC(F)F)n3nnnc3N2)c1 (stereo not drawn),7,5,0.9,29,-5
Cn1cc(/C=N/n2cnc3scc(-c4ccc(Cl)cc4)c3c2=O)c2ccccc21,96*,-81,0.6,-48,40*
O=C(COc1ccc(Cl)cc1Cl)N(Cc1ccco1)C1CCS(=O)(=O)C1 (stereo not drawn),5,-2,1.2,-15,13
CC(=O)c1ccc(NC(=O)c2noc3c2CCCCC3)cc1,-6,32,1.4,50*,-31
